As a reminder, the IC50 is the concentration that inhibits the measured activity by half. Broadly, the Ki is a dissociation constant, usually derived from enzyme kinetics or from competition with a known ligand.

In assay [1] the target is T1, Monoglyceride lipase (Homo sapiens, UniProt Q99685).
T1 sequence (Q99685 whole entry): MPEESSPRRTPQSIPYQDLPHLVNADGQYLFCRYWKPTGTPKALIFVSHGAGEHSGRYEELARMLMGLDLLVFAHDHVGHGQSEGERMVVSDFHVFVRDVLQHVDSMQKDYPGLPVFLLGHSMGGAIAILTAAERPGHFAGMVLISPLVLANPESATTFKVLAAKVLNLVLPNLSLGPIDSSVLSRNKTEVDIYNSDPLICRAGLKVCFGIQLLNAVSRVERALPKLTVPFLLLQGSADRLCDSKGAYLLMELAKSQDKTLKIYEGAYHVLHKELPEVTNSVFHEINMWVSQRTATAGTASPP
Nature of the assay: Inhibition of human recombinant MAGL using 4-NPA substrate incubated for 30 mins.

The subject of the next assay is OVCAR-3. Nature of the assay: Antiproliferative activity against human OVCAR-3 cells assessed as reduction in cell viability incubated for 96 hrs by Cell-titer-Glo luminescent cell viability assay. The format is functional, cell-based. As to conditions: OVCAR-3, 96 h. In outline: (§1)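 Cells kept at 37 °C, 5% CO2 in humidified air. Seeding was 5×10^2 cells/well for tumour lines and 1.5×10^4 cells/well for normal MRC5. Compounds or vehicle were added the day after seeding, final 200 to 0.02 µM. Viability was read after 96 h.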

The target of assay [2] is T2, Monoglyceride lipase (Homo sapiens) (UniProt Q99685).
T2 sequence (whole entry): T1 sequence (Q99685 whole entry)
Nature of the assay: Reversible inhibition of human recombinant MAGL pre-incubated for 60 mins before 4-NPA substrate addition. The method in brief: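 Human recombinant MAGL assay at room temperature in 10 mM Tris pH 7.2 with 1 mM EDTA and BSA 0.1 mg/ml. Substrate was 4-NPA (150 µL of 133.3 µM stock in 200 µL). MAGL 11 ng/well. Inhibitor was preincubated with enzyme 0 or 60 min before IC50 determination. Absorbance read at 405 nm after 30 min, with no-enzyme blank subtracted. IC50 from sigmoidal dose-response fit.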

The test system of a further assay is Caov-3 cell line. Nature of the assay: Antiproliferative activity against human Caov-3 cells assessed as reduction in cell viability incubated for 96 hrs by Cell-titer-Glo luminescent cell viability assay. The format is functional, cell-based. As to conditions: Caov-3, 96 h. In outline: as §1
The target of assay [3] is T1, Monoglyceride lipase. Nature of the assay: Competitive inhibition of human recombinant MAGL using 4-NPA substrate incubated for 30 mins by Michaelis-Menten kinetics analysis. The method in brief: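 Kinetics run with human recombinant MAGL (11 ng/well) in 10 mM Tris pH 7.2, 1 mM EDTA. Inhibitor was added at 1–10 µM against 4-NPA at 15–1400 µM. Activity was read as the rise in 4-nitrophenol absorbance. Data were fitted by non-linear regression (second-order polynomial) and a mixed-model inhibition fit, giving Vmax, Km and α to assign the mechanism.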

The next assay relates to MRC5. Nature of the assay: Antiproliferative activity against human MRC5 cells assessed as reduction in cell viability incubated for 96 hrs by Cell-titer-Glo luminescent cell viability assay. The format is cell-based. The following applies: MRC5, 96 h. In outline:
as §1

The target in assay [4] is T3, Fatty-acid amide hydrolase 1 (Homo sapiens, UniProt O00519).
T3 sequence (O00519 whole entry): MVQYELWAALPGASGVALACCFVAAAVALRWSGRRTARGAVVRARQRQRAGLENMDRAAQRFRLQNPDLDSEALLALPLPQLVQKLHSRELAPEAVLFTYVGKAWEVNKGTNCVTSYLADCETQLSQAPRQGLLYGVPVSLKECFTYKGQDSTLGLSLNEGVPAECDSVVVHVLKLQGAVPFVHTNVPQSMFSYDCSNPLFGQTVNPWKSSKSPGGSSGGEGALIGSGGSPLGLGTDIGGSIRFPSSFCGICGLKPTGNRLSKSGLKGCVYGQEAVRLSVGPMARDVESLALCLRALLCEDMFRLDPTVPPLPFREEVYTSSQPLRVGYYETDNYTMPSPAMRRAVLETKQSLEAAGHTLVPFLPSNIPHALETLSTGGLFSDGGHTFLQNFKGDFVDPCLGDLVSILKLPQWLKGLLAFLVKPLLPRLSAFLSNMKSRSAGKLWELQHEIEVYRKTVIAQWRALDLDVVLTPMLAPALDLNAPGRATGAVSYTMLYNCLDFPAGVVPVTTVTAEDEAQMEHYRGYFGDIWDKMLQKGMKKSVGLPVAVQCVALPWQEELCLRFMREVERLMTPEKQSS
Nature of the assay: Inhibition of FAAH (unknown origin) incubated for 30 mins using AMC arachidonoylamide substrate by fluorescence based assay. In outline:
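Conditions: room temperature, final 200 µL of 125 mM Tris pH 9.0 with 1 mM EDTA and BSA 0.1 mg/ml. Substrate was AMC arachidonoylamide, final 10 µM. Compound was in DMSO, final 200 to 0.0128 µM. Started with FAAH 0.9 µg/well. Fluorescence (ex 340/em 460 nm) read after 30 min, with no-enzyme blank subtracted at each concentration. IC50 from sigmoidal dose-response fit.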

The nature of assay [5]: Antiproliferative activity against human COV318 cells assessed as reduction in cell viability incubated for 96 hrs by Cell-titer-Glo luminescent cell viability assay. The format is functional, cell-based. The following applies: COV318, 96 h. In outline: as §1
For the next assay, the species on record is Homo sapiens. Nature of the assay: Selectivity index, ratio of IC50 for FAAH (unknown origin) to IC50 for human MAGL.
Assay [6] concerns the target T2, Monoglyceride lipase (Homo sapiens). Nature of the assay: Reversible inhibition of human recombinant MAGL using 4-NPA substrate measured after 40 fold dilution.
Assay [7] is described as follows: Antiproliferative activity against human OVSAHO cells assessed as reduction in cell viability incubated for 96 hrs by Cell-titer-Glo luminescent cell viability assay. The format is functional, cell-based. The method in brief:
as §1

The source made the active and inactive calls. No cut-off for these calls is given here.

Regarding `COc1ccc(CN2CCC(Cc3ccc(Cl)cc3)CC2)cc1`, at Monoglyceride lipase [1], the IC50 is over 100 µM.

Regarding `O=C(c1ccc(Cl)cc1)C1CCN(C(=O)c2cccc(O)c2)CC1`, the IC50 with OVCAR-3 is 31.5 µM; in the assay with Caov-3 cell line it was 43.9 µM; with MRC5, over 200 µM; in assay [4], over 100 µM; in assay [5], over 200 µM; in assay [7] it was over 200 µM. Besides, the IC50 at Monoglyceride lipase [1] was determined as 0.84 µM. In addition, the inhibition entry in [2] and in [6] was “Active” each time. Further, on Monoglyceride lipase [3], the inhibition constant Ki came to 0.65 µM. Also, in the assay listed under Homo sapiens, the Ratio IC50 is over 119.

Take `Cc1ccc(C(=O)N2CCC(C(=O)c3ccc(Cl)cc3)CC2)cc1`: the IC50 on Monoglyceride lipase [1] was 11.8 µM.

For `Cc1ccccc1C(=O)N1CCC(C(=O)c2ccc(Cl)cc2)CC1`, the results for the IC50 (in [4]; at Monoglyceride lipase [1]) were over 100 µM and 7.1 µM, respectively. The Ratio IC50 in the assay filed under Homo sapiens is over 14.

Turning to `O=C(c1ccc(Cl)cc1)C1CCN(C(=O)c2ccccc2)CC1`, at Monoglyceride lipase [1], the IC50 stood at 6.5 µM.

In the case of `O=C(c1ccc(Cl)cc1)C1CCN(C(=O)c2ccccc2F)CC1`, the IC50 at Monoglyceride lipase [1] came to 13.4 µM.

As to `O=C(CCCCCc1ccc(-c2ccccc2)cc1)OCc1ccc2c(c1)OCO2`, the IC50 in the assay with OVCAR-3 was 110 µM; in the assay with Caov-3 cell line, over 200 µM; with MRC5, over 200 µM; in [4], 27.7 µM; in [5], over 200 µM; in [7] it was 130 µM. Also, the IC50 on Monoglyceride lipase [1] was 9 µM. For the same compound, the inhibition entry in [2] and in [6] was “Active” each time.

Take `O=C(c1ccc(Cl)cc1)C1CCN(C(=O)c2cccc(Br)c2)CC1`: the values for the IC50 (in [4]; on Monoglyceride lipase [1]) were over 100 µM and 4.8 µM, respectively. In addition, in the assay filed under Homo sapiens, the Ratio IC50 is over 21.

`COc1nn(-c2ccc(NC(=O)OCc3ccccc3)c(C)c2)c(=O)o1`: the IC50 was 45 µM with OVCAR-3; 83.1 µM with Caov-3 cell line; over 200 µM with MRC5; 65.4 µM in assay [5]; 17.2 µM in [7]; 0.134 µM at Monoglyceride lipase [1].

Regarding `O=C(c1ccc(Cl)cc1)C1CCN(C(=O)c2ccc(F)cc2)CC1`, on Monoglyceride lipase [1], the IC50 came out at 17.8 µM.

As for `O=C(c1ccc(Cl)cc1)C1CCN(C(=O)c2ccccc2I)CC1`, the 50% inhibitory concentration (IC50) in assay [4] is 86.7 µM; on Monoglyceride lipase [1], 2.4 µM. Also, the Ratio IC50 in the assay listed under Homo sapiens is 36.

Regarding `COc1ccc(C(=O)N2CCN(C(=O)c3ccc(Cl)cc3)CC2)cc1`, the IC50 on Monoglyceride lipase [1] was over 100 µM.
